Source: publication PMC5430754 (Acta Pharmaceutica Sinica. B, 2017)
Read-outs that look alike come from different tables or passages of the source.

What was measured:
[1] = molecular target: sucrase (Rattus norvegicus, UniProt P23739); assay: α-glucosidase; format: biochemical; conditions: for Sucrase Inhibition (%): at the concentration of 10^—5 mol/L
[2] = tested on: maltase; assay: α-glucosidase; format: biochemical, Rat; conditions: for Maltase Inhibition (%): at the concentration of 10^—5 mol/L; for IC50: read-out: Maltase IC50, isolated compounds
Outline: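 Rat small-intestinal brush-border membrane vesicles, suspended in 0.1 mol/L phosphate buffer pH 6.0, served as the α-glucosidase source. Enzyme, substrate and test compound were incubated in the same buffer for 30 min at 37 °C. The reaction was stopped by heating to 80–85 °C for 3 min. Released glucose was measured by the glucose oxidase method. Triplicates at five concentrations gave IC50 from dose–response curves; % inhibition was measured at 10⁻⁵ mol/L.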

[3] = molecular target: T1, porcine pancreatic lipase (Sus scrofa, UniProt P00591); assay: lipase inhibitory activity; format: biochemical; conditions: for Lipase Inhibition (%): at the concentration of 10^—5 mol/L; for inhibition at 10 µM: 1 h, read-out: Lipase Inhibition (%)
T1 sequence (P00591 1-450): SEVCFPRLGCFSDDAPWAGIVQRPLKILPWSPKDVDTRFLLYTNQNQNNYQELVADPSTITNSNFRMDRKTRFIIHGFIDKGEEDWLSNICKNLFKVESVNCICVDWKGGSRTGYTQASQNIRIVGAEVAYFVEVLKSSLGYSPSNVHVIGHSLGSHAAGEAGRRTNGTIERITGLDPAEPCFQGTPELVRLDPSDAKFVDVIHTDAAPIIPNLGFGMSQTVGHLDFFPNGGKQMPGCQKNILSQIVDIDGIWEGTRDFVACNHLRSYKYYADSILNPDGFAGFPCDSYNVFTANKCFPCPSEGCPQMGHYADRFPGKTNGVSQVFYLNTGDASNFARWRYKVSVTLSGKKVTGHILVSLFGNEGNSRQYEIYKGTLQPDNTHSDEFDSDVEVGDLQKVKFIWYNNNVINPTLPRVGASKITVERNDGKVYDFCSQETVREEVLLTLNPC

[4] = read-out: Sucrase IC50, isolated compounds

Chain of sucrase (P23739 whole entry): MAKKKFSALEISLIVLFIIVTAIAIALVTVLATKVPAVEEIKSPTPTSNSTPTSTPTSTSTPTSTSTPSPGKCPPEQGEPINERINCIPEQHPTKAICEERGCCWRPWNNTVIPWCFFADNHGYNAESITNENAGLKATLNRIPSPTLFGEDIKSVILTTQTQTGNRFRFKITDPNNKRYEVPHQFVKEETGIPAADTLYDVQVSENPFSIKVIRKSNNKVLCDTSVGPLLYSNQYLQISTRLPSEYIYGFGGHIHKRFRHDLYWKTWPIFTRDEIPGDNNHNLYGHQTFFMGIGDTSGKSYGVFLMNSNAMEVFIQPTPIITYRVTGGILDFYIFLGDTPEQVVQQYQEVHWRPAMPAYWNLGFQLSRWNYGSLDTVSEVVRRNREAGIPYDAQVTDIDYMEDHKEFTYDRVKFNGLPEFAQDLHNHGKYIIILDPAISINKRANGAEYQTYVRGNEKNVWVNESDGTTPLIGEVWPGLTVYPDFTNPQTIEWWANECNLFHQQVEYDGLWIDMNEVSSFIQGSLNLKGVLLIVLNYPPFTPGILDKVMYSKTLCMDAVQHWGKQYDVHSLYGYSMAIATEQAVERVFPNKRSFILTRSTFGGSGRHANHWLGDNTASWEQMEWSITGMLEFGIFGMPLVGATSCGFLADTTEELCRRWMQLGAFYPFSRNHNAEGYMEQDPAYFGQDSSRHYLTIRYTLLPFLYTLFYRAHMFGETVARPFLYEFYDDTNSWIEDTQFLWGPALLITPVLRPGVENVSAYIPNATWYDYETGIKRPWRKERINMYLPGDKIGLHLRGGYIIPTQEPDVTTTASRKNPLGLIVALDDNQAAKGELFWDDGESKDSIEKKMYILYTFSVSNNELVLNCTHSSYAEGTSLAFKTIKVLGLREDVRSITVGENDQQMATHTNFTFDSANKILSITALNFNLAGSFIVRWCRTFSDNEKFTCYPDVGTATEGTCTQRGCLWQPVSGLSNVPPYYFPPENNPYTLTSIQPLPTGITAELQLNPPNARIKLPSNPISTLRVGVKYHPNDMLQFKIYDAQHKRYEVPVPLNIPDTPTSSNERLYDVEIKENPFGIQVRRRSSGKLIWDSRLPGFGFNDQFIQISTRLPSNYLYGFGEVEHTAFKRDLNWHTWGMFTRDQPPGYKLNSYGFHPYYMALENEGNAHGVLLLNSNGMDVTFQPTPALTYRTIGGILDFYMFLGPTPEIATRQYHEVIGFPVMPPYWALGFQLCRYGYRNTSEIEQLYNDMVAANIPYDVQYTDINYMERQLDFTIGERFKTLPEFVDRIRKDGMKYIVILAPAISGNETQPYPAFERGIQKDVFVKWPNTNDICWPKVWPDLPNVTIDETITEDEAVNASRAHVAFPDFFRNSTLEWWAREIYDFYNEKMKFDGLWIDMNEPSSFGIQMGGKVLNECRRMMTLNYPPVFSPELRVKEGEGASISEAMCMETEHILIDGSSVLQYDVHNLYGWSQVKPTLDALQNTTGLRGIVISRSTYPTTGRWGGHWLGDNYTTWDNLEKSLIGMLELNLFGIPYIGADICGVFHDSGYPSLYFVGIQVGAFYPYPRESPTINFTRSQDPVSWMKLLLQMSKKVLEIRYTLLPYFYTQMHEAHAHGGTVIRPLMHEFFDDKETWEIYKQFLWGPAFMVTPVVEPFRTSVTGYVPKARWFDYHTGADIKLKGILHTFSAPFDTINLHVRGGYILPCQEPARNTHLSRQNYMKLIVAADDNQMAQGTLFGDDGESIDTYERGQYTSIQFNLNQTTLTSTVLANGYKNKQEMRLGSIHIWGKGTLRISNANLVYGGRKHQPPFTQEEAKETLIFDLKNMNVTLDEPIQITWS

Compound	Sucrase Inhibition (%) [1] [%]	Maltase Inhibition (%) [2] [%]	IC50 [2] [µM]	Lipase Inhibition (%) [3] [%]	IC50 [1, 4] [µM]	IC50 ([3]; read-out: Lipase IC50, isolated compounds) [µM]	IC50 [1] [µM]	inhibition at 10 µM ([1]; 0.5 h, read-out: Sucrase Inhibition (%)) [%]	IC50 [3] [µM]	inhibition at 10 µM [3] [%]
O=C(/C=C\c1ccc(O)cc1)O[C@@H]1Cc2c(O)cc(O)cc2O[C@@H]1c1ccc(O)c(O)c1 [Compound 1, (–)-epicatechin-3-O-(Z)-coumarate]	45.4	71.8	49.7	42.6						
O=C(/C=C/c1ccc(O)cc1)O[C@@H]1Cc2c(O)cc(O)cc2O[C@@H]1c1ccc(O)c(O)c1 [Compound 2, (–)-epicatechin-3-O-(E)-coumarate]	71.3			41.6	62.1					
O=C(/C=C/c1ccc(O)c(O)c1)O[C@@H]1Cc2c(O)cc(O)cc2O[C@@H]1c1ccc(O)c(O)c1 [Compound 3, (–)-epicatechin-3-O-(E)-caffeate]	64.5			36.3	107					

Other lines, results leading:

Sucrase Inhibition (%) [1] [%]	Maltase Inhibition (%) [2] [%]	IC50 [2] [µM]	Lipase Inhibition (%) [3] [%]	IC50 [1, 4] [µM]	IC50 ([3]; read-out: Lipase IC50, isolated compounds) [µM]	IC50 [1] [µM]	inhibition at 10 µM ([1]; 0.5 h, read-out: Sucrase Inhibition (%)) [%]	IC50 [3] [µM]	inhibition at 10 µM [3] [%]	Compound
21.5	16.1		64.9		39.7					Oc1cc(O)c2c(c1)O[C@H](c1ccc(O)c(O)c1)[C@@H](O)C2 [Compound 4, (+)-catechin]
	92.0	200				74.6	90.4	20.4	92.1	O=C1c2c(O)cc(O)cc2O[C@H](c2cc(O)c(O)c(O)c2)[C@H]1O [Compound 5, ampelopsin]
	48.5							32.2	70.4	Oc1cc(O)c2c(c1)O[C@H](c1ccc(O)c(O)c1)[C@H](O)C2 [Compound 6, (–)-epicatechin]
